Measured values reported in ChEMBL document CHEMBL4321840, “Start Selective and Rigidify: The Discovery Path toward a Next Generation of EGFR Tyrosine Kinase Inhibitors” (J Med Chem, 2019).
Converted amounts (≈) assume the structure as drawn.

Columns and labels:
BaF3 = assay: Cytotoxicity against mouse BAF3 cells incubated for 72 hrs by Celltiter-Glo luminescent cell viability assay; type: cell-based; conditions: BaF3, 72 h
Method in brief: (§1)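 Mutant lines were made IL-3-independent; wt line grown on EGF without IL-3. EGFR-independent control cells carried GFP-only vector and were kept in IL-3. Seeded at 5x10³/100 µl, treated 72 h at 37 °C, viability read by CellTiter-Glo luminescence. Technical and biological triplicates. Geometric mean of ≥3 independent runs.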

[1] = target: T1, Epidermal growth factor receptor (Homo sapiens, UniProt P00533, C797S/EX19DEL/T790M); assay: Inhibition of phosphorylated EGFR del19/T790M/C797S triple mutant (unknown origin) expressed in mouse BaF3 cells incubated for 4 hrs by Alphascreen assay; type: cell-based
T1 sequence (P00533 whole entry, looked up, stated change not applied): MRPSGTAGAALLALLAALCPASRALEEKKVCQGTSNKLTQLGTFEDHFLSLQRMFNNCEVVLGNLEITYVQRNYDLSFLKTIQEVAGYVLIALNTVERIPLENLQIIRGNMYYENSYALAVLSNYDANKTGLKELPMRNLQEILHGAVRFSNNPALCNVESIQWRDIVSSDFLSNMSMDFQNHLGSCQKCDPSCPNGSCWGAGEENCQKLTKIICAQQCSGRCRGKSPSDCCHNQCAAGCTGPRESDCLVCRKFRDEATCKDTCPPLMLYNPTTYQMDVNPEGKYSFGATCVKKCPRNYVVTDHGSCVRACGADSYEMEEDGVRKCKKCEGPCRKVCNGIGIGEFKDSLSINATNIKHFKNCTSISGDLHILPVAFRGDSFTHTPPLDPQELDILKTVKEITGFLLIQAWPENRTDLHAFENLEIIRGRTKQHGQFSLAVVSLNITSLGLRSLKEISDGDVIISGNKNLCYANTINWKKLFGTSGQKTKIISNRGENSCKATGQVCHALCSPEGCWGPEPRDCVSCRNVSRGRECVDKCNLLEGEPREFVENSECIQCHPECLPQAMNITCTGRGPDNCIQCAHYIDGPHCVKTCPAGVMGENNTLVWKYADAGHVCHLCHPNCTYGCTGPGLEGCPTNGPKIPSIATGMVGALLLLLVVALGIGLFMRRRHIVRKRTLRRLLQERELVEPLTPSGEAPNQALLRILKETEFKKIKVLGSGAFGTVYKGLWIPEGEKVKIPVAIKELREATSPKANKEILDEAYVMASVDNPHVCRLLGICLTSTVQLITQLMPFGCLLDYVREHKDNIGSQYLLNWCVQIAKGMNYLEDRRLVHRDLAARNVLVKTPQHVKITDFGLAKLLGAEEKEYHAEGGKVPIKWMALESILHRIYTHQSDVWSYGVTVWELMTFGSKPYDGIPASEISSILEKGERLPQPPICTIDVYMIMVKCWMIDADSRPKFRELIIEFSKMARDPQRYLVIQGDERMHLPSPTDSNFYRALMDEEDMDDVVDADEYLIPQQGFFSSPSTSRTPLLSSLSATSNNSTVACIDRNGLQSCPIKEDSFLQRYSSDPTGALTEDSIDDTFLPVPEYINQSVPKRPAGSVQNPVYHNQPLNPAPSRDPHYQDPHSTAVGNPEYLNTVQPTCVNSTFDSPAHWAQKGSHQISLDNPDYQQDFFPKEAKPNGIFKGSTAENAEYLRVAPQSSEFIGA

[2] = Inhibition of EGFR del19/T790M/C797S triple mutant in mouse BAF3 cells assessed as reduction in cell proliferation incubated for 72 hrs by Celltiter-Glo luminescent cell viability assay; type: cell-based; conditions: BaF3, 72 h
Method in brief: as §1, with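 “Murine Ba/F3 cells retrovirally transduced with GFP plus EGFR wt, del19 or del19/T790M/C797S, then puromycin-selected. Mutant” for “Mutant”, “runs. Selectivity ratio = wt IC50 / del19/T790M/C797S IC50.” for “runs.”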

[3] = Selectivity index, ratio of IC50 for antiproliferative activity against mouse BAF3 cells harboring wild type EGFR to IC50 for antiproliferative activity against mouse BAF3(transformed) cells harboring EGFR del19/T790M/C797S triple mutant incubated for 72 hrs by Celltiter-Glo luminescent cell viability assay; type: functional
Method in brief: as §1, with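 “Murine Ba/F3 cells retrovirally transduced with GFP plus EGFR wt, del19 or del19/T790M/C797S, then puromycin-selected. Mutant” for “Mutant”, “runs. Selectivity ratio = wt IC50 / del19/T790M/C797S IC50.” for “runs.”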

[4] = target: T1, Epidermal growth factor receptor; assay: Inhibition of GST-fusion tagged EGFR del19/T790M/C797S triple mutant (unknown origin) (696 to 1022 residues) expressed in insect cells assessed as decrease in phosphorylation of ULight-poly-GT using poly-GT as substrate in presence of ATP
[5] = target: Epidermal growth factor receptor (Homo sapiens, UniProt P00533); assay: Inhibition of human recombinant GST-tagged wild type EGFR expressed in baculovirus expression system assessed as decrease in phosphorylation of ULight-poly-GT using ULight-poly-GT as substrate incubated for 90 mins in presence of ATP by TR-FRET LANCE assay
Epidermal growth factor receptor (Homo sapiens, UniProt P00533), sequence (P00533 whole entry, the tested form may be a part): as the sequence (P00533 whole entry, looked up, stated change not applied) above

[6] = target: Epidermal growth factor receptor (Homo sapiens, UniProt P00533, C797S/L858R/T790M); assay: Inhibition of GST-fusion tagged EGFR L858R/T790M/C797S triple mutant (unknown origin) (696 to 1022 residues) expressed in insect cells assessed as decrease in phosphorylation of ULight-poly-GT using poly-GT as substrate in presence of ATP
Epidermal growth factor receptor (Homo sapiens, UniProt P00533, C797S/L858R/T790M), sequence (P00533 25-1210 T790M/C797S/L858R limits assumed): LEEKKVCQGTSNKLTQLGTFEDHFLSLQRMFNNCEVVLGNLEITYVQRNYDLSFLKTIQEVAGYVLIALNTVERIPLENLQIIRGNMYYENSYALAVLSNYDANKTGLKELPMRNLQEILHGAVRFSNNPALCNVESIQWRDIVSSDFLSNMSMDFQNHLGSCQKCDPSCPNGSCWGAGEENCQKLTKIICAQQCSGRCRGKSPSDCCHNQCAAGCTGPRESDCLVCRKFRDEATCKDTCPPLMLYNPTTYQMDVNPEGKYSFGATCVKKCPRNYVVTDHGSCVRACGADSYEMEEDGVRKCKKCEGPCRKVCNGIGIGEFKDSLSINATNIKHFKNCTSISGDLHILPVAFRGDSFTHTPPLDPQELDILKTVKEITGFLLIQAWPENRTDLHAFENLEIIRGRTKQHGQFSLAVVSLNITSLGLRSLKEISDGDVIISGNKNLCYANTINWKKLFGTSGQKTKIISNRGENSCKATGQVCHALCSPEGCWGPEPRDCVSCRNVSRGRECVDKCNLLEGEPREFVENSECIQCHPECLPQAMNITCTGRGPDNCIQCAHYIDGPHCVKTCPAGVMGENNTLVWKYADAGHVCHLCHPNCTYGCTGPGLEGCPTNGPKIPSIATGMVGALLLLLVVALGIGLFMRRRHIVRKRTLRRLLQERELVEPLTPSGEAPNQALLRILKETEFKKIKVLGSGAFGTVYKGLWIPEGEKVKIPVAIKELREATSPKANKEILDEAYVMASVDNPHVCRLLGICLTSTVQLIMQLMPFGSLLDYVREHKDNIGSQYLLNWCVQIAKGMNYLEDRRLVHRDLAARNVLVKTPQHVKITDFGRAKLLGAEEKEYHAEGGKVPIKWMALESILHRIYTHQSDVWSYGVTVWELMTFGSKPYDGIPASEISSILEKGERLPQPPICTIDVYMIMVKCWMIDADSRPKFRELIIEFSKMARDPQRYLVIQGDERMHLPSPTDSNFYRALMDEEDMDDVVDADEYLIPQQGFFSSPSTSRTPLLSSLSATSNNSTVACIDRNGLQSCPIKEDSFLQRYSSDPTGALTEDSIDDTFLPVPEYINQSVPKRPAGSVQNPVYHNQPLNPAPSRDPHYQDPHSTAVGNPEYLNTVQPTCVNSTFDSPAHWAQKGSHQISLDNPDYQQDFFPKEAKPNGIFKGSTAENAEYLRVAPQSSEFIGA

Homo sapiens = species: Homo sapiens; assay: Selectivity ratio of IC50 for inhibition of human recombinant GST-tagged wild type EGFR expressed in baculovirus expression system to IC50 for inhibition of GST-fusion tagged EGFR del19/T790M/C797S triple mutant (unknown origin) (696 to 1022 residues) expressed in insect cells
Method in brief: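 TR-FRET kinase assays on ULight-poly-GT substrate (200 nM) with ATP 100 µM, final enzyme 1.5 nM (wt) or 15 nM (del746-750/T790M/C797S). Buffer was HEPES pH 7.3, MgCl2, EGTA, Tween 20, DTT. Reaction ran 90 min at room temperature and was stopped with EDTA plus Eu-anti-pTyr antibody, read after 60 min. Top concentration 100 µM with eleven fivefold dilutions in duplicate. IC50 from a 4-parameter logistic fit; ratio is wt IC50 over mutant IC50.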

[7] = Apparent permeability of compound at pH 7.4 by LC-MS based PAMPA method; type: ADME
Method in brief: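 PAMPA at pH 7.4. A microfilter disc coated with immobilized artificial phospholipid membrane layers separates donor and acceptor chambers. Compound concentrations in both chambers are followed over time by LC/MS and compared with the donor concentration before incubation.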

[8] = Protein binding in mouse plasma assessed as free fraction after 3 hrs by HPLC-MS/MS-based equilibrium dialysis method; type: ADME, cell-free
Method in brief: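 Equilibrium dialysis of compound-spiked plasma against Soerensen buffer (pH 7.4) for 3 hours at 37°C. Compound levels in the plasma and buffer sides quantified by HPLC/MS-MS to give the bound and free fractions.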

[9] = Aqueous solubility of compound in McIlvaine buffer at 1 mg/ml at pH 6.8 by HPLC-DAD/UV analysis; type: physicochemical
Method in brief: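 Solid compound dispensed at 1 mg/mL into aqueous McIlvaine buffer (pH 6.8). Reference sample dissolved in acetonitrile/water (1:1). Dissolved concentration quantified by HPLC-DAD/UV.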

PC-9 [10] = assay: Antiproliferative activity against human PC9 cells harboring EGFR del19/T790M/C797S triple mutant incubated for 96 hrs by Celltiter-Glo luminescent cell viability assay; type: functional, cell-based; conditions: PC-9, 96 h
Method in brief: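 Cells plated in 96-well plates (A431 5000/well in DMEM + 10% FBS + sodium pyruvate; PC-9 del19/T790M/C797S 2000/well in RPMI + 10% FBS). Compound added 24 h after plating, then 96 h at 37°C, 5% CO2. Viability read by CellTiter-Glo luminescence, normalised to DMSO-treated cells, IC50 fitted. Technical and biological triplicates.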

PC-9 [11] = assay: Antitumor activity against human PC9 cells harboring del19/T790M/C797S triple mutant xenografted in BomTac:NMRI-Foxn1nu mouse assessed as tumor growth inhibition at 10 mg/kg, po qd administered for 19 days relative to control; type: functional; conditions: PC-9, po, 456 h, read-out: TGI
Method in brief: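 Female BomTac:NMRI-Foxn1nu mice, 6-8 weeks old, implanted s.c. with 5×10⁶ PC-9 del19/T790M/C797S cells. Randomized by tumor size on day 7 (N=8 per treated group, N=10 vehicle). […] Tumor size and body weight measured three times weekly. Tumor volumes compared by one-sided decreasing Mann–Whitney test.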

[12] = Inhibition of EGFR del19 mutant in mouse BAF3 cells incubated for 72 hrs by Celltiter-Glo luminescent cell viability assay; type: cell-based; conditions: BaF3, 72 h
Method in brief: as §1, with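 “Murine Ba/F3 cells retrovirally transduced with GFP plus EGFR wt, del19 or del19/T790M/C797S, then puromycin-selected. Mutant” for “Mutant”, “runs. Selectivity ratio = wt IC50 / del19/T790M/C797S IC50.” for “runs.”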

[13] = Volume of distribution in NMRI mouse at 10 mg/kg, po or 1 mg/kg, iv; type: ADME, organism-based; conditions: in vivo
Method in brief: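 NMRI mice (n=3 per group) dosed orally at 10 mg/kg or intravenously at 1 mg/kg. Five plasma samples per mouse at set time points. Plasma protein precipitated with acetonitrile, compound quantified by LC-MS/MS against a calibration curve.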

A-431 = assay: Antiproliferative activity against human A431 cells harboring EGFR wild type incubated for 96 hrs by Celltiter-Glo luminescent cell viability assay; type: functional, cell-based; conditions: A-431, 96 h
[14] = Hepatic clearance in human cryopreserved hepatocytes at 1 uM measured after 240 mins by LC-MS/MS analysis relative to hepatic blood flow; type: ADME, cell-based, Hepatocyte; conditions: read-out: CLH
Method in brief: (§2)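 Compound (1 µM) incubated with cryopreserved hepatocytes. Depletion followed over 240 min by LC/MS/MS quantitation. In vivo hepatic clearance predicted with the well-stirred model and expressed as percent of hepatic blood flow (%QH).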

[15] = Protein binding in human plasma assessed as free fraction after 3 hrs by HPLC-MS/MS-based equilibrium dialysis method; type: ADME, cell-free
Method in brief: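 Equilibrium dialysis: human plasma spiked with compound and dialyzed against Soerensen buffer (pH 7.4) for 3 h at 37 °C. Compound in plasma and buffer quantified by HPLC/MS-MS to calculate binding and free fraction.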

[16] = Hepatic clearance in mouse cryopreserved hepatocytes at 1 uM measured after 240 mins by LC-MS/MS analysis relative to hepatic blood flow; type: ADME, cell-based, Hepatocyte; conditions: read-out: CLH; method in brief: as §2

Compound	IC50 (BaF3) [nM]	IC50 [1] [nM]	IC50 [2] [nM]	Ratio IC50 [3]	IC50 [4] [nM]	IC50 [5] [nM]	other results
Cc1cc2cc(n1)-c1cnn(C)c1OCCCCCN1/C(=N/C2=O)Nc2ccccc21	1700	1	5	460	–	–	–
Cn1cc(-c2cc(C(=O)/N=c3\[nH]c4ccccc4n3CC(C)(C)O)ccn2)cn1	8900	43	333	–	72	> 100000	IC50 [6]: 519 nM
CC(C)(O)Cn1/c(=N/C(=O)c2cc(F)cc(-c3cccnc3)c2)[nH]c2ccccc21	–	790	–	–	250	> 100000	Ratio IC50 (Homo sapiens): > 400; IC50 [6]: 2100 nM
C=CC(=O)Nc1cc(Nc2nccc(-c3cn(C)c4ccccc34)n2)c(OC)cc1N(C)CCN(C)C [OSIMERTINIB]	1100	–	780	–	–	–	Papp [7]: 2.7 ×10⁻⁶ cm/s; fraction unbound at 3 h [8]: < 0.1; solubility [9]: 86 µg/mL (≈ 172 µM); IC50 (PC-9 [10]): > 1000 nM
COc1ccncc1-c1cc(C(=O)/N=c2\[nH]c3ccccc3n2CC(C)(C)O)ccn1	990	1	51	–	≤ 3	–	–
O=C1/N=C2\Nc3ccccc3N2CCCCCOc2ccccc2-c2cc1ccn2	1600	3	27	48	–	–	–
Cc1cc2cc(n1)-c1cnn(C)c1OCCC[C@@H](C)CN1/C(=N/C2=O)Nc2ccc(CN3CCN(C)CC3)cc21	1100	–	0.2	–	–	–	Papp [7]: 5.3 ×10⁻⁶ cm/s; inhibition in vivo at 10 mg/kg (PC-9 [11]): 121%; solubility [9]: 95 µg/mL (≈ 175 µM); IC50 (PC-9 [10]): 1.3 nM; IC50 [12]: 1 nM; Vd [13]: 4.2 L/kg; IC50 (A-431): 200 nM
CC(C)(O)Cn1/c(=N/C(=O)c2cccc(-c3cccnc3)c2)[nH]c2ccccc21	–	1400	–	–	173	> 100000	IC50 [6]: 2700 nM
CC(C)(O)Cn1/c(=N/C(=O)c2ccnc(-c3ccccc3)c2)[nH]c2ccccc21	> 25000	22	150	–	35	> 100000	–
Cn1ncc2c1OCCCCCN1/C(=N/C(=O)c3cc(F)nc-2c3)Nc2ccccc21	330	1.2	6	45	–	–	–
Cc1cc2cc(n1)-c1cnn(C)c1OCCC[C@@H](C)CN1/C(=N/C2=O)Nc2ccccc21	1000	0.8	1	>1000	–	–	hepatic extraction ratio at 4 h, 1 µM [14]: 0.12; fraction unbound at 3 h [15]: 0.5; Papp [7]: 0.2 ×10⁻⁶ cm/s; fraction unbound at 3 h [8]: < 0.3; hepatic extraction ratio at 4 h, 1 µM [16]: 0.47; solubility [9]: < 0.1 µg/mL
CC(C)(O)Cn1/c(=N/C(=O)c2ccnc(-c3cccnc3)c2)[nH]c2ccccc21	–	–	270	–	–	–	–
